Active and inactive are the calls of the source.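 How the source made its calls, unless noted: active means viability loss from added drug above about 55%, and viability with drug at most 40%, in both replicates (limit read from the data, passing the limit was not always enough); inconclusive means both conditions met in only one replicate; inactive means neither replicate meets both conditions.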

The text below walks through data of PubChem BioAssay.

Test [1] in a line: Her2 expression decrease, cell viability multiplex – SKBR3 breast tumor cells, AlphaScreen, ATP viability, primary screen (AID 461;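 active means Her2 level under about 52% in both replicate screens, with viability over 70% of control, limit read from the data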;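 on Her2 level: lower value means less Her2 protein in the cells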;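 on viability: percent of carrier control wells set as 100% viability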). Conditions: SKBR3 Her2 protein level, 18-24 h, measured here: SKBR3 viability, ATP luminescence, at 10 µM.
The target in test [2] is Receptor tyrosine-protein kinase erbB-2 (Homo sapiens) (UniProt P04626). The test is described as above. Conditions: 18-24 h, at 10 µM, stronger effect = lower value.
Test [3] in a line: reduced viability of SK-BR-3 breast cancer cells – cell-based, 24 h, human, pilot screen (AID 572;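 active means viability at or below 10% of carrier control in both of two separate runs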;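 further: compound exposure lasted between 18 and 24 h rather than exactly 24 h; 100% = carrier-treated control wells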). Conditions: SK-BR-3 viability, CellTiter-Glo luminescence, at 10 µM, stronger effect = lower value.
Test [4] is described as follows: HUVEC growth inhibition – cell-based, human, primary screen (AID 575;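 active means viability at or below 30% in both replicate assays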;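 further: 100% = median of untreated cell wells with 0.1% DMSO on each plate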). Conditions: HUVEC proliferation, CellTiter-Glo luminescence, 72 h; at 10 µM; stronger effect = lower value. The method in brief: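 System – primary HUVEC, no more than 12 passages · Medium – Low-serum (2% FBS) EBM, supplemented · Times – 72 h exposure, 37 °C, 5% CO2, 30 min RT equilibration · Measured by – luminescent ATP assay · Read-out – % viability relative to median vehicle-well signal on each plate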

The nature of test [5]: H69AR cell proliferation blockers – human, duplicate replicates, primary screen (AID 580;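 active means viability at or under a set limit in both replicates, limit being median viability minus 3 SD, cut at about 48% in these data, passing the limit was not always enough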;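 further: 100% = mean luminescence of untreated wells and 0% = no signal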). Conditions: H69AR lung tumor cells viability, ATP luminescence, 72 h; at 10 µM; stronger effect = lower value.
Test [6] in a line: MRP1 drug-resistance reversers in H69AR cells – cell-based, doxorubicin co-treatment, pilot screen (AID 601). Conditions: CellTiter-Glo, 72 h, at 10 µM; for differential viability (reversal): stronger effect = higher value.
Test [7] in a line: yeast transport mutant growth inhibition pilot in 384-well plates, post-Golgi transport modulator project (AID 636; in the data active means inhibition above about 31%). Conditions: absorbance 615 nm, about 18 h, stronger effect = higher value.
A short description of test [8]: growth suppression of yeast trafficking mutant, preliminary HTS, modulators of trafficking downstream of Golgi apparatus project, 1536-format plate, OD 615 nm (AID 637; in the data active means inhibition above about 30%). Conditions: yeast transport mutant growth, absorbance 615 nm, 18 h; stronger effect = higher value.
Setting [9] is: H69AR cells + 2 uM doxorubicin, measured here: viability with 2 uM doxorubicin, stronger effect = lower value.
[10] abbreviates: H69AR cells, compound alone cytotoxicity.

Receptor tyrosine-protein kinase erbB-2 (Homo sapiens), sequence (P04626 whole entry, looked up): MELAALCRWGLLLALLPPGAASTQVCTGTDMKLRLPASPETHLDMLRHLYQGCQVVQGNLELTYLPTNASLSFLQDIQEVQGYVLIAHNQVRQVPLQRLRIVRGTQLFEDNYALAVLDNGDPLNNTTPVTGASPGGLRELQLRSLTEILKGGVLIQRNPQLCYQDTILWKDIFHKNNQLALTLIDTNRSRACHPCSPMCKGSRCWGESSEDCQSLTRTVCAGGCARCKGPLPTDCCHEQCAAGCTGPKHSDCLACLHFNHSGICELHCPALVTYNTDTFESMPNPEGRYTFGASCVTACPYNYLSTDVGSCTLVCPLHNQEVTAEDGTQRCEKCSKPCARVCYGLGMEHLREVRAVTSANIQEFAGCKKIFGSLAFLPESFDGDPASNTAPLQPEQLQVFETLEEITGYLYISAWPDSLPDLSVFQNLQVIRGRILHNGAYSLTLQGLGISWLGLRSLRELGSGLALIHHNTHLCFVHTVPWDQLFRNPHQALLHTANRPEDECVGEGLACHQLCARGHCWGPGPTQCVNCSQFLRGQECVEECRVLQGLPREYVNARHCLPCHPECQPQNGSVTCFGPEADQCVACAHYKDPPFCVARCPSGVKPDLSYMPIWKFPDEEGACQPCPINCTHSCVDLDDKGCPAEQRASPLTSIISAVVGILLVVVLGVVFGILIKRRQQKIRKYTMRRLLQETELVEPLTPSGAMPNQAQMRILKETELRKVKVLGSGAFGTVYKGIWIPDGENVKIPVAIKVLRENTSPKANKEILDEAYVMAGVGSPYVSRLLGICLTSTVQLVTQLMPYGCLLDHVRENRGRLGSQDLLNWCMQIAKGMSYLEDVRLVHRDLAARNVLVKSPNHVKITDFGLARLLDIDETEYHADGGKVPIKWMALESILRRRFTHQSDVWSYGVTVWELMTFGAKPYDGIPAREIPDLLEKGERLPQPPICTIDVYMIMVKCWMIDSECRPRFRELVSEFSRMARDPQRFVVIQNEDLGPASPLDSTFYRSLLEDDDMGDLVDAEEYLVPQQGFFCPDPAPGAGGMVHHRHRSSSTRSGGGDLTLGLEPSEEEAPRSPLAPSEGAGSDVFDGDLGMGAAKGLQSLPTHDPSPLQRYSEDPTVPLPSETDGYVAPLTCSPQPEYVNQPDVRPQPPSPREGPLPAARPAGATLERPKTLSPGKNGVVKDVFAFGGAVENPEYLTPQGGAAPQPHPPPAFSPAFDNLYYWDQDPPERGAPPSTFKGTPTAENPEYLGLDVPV

Regarding `CCc1nnc(NC(=O)CSc2nnc(-c3ccc(OC)cc3)n2C)s1`, the viability was 87% in test [1]; 87% (inactive) in test [3]; 89.3% (inactive) in test [4]; 104% (inactive) in test [5]; 98.6% in test [6] (setting [9]); 104% in test [6] (setting [10]). In addition, the Her2 level in test [2] was 94% (inactive). Besides, the differential viability (reversal) in test [6] (H69AR cells + 2 uM doxorubicin) is 5.08% (inactive). The values for the inhibition in test [7] and in test [8] were -2.8% (inactive) and 1.8% (inactive), respectively.
Turning to `CCOc1ccc(S(=O)(=O)N2CCN(C(=O)c3cccn3C)CC2)cc1`, the viability in test [1] was 101%; in test [3] it was 101% (inactive); in test [4], 101% (inactive); in test [5] it was 97.3% (inactive); in test [6] (setting [9]), 87.5%; in test [6] (setting [10]), 97.3%. For the same compound, the Her2 level in test [2] is 78.5% (inactive). Further, the differential viability (reversal) in test [6] (H69AR cells + 2 uM doxorubicin) was 9.79% (inactive). Also, the inhibition was -9.04% (inactive) in test [7] and -2.86% (inactive) in test [8].
Consider `COc1cc(NS(=O)(=O)N2CCCC2)cc(OC)c1OC`, for which the viability is 83.5% in test [1]; 83.5% (inactive) in test [3]; 94.8% (inactive) in test [4]; 92.2% (inactive) in test [5]; 83.8% in test [6] (setting [9]); 92.2% in test [6] (setting [10]). Also, the Her2 level in test [2] was 95.5% (inactive). For the same compound, in test [6] (H69AR cells + 2 uM doxorubicin), the differential viability (reversal) is 8.42% (inactive). Moreover, the inhibition in test [7] is -7.57% (inactive); in test [8] it was -2.95% (inactive).
For the compound `Cc1ccc(-n2c(Cn3cnc4ccccc43)nnc2SCC(=O)O)cc1`, the viability in test [1] was 102%; in test [3], 102% (inactive); in test [4], 94.3% (inactive); in test [5] it was 97.7% (inactive); in test [6] (setting [9]) it was 92.3%; in test [6] (setting [10]) it was 97.7%. Moreover, the Her2 level in test [2] is 108% (inactive). Also, the differential viability (reversal) in test [6] (H69AR cells + 2 uM doxorubicin) was 5.34% (inactive). Moreover, the inhibition in test [7] is -4.13% (inactive); in test [8], 24.3% (inactive).
Turning to `CCNC(=O)c1ccc(NS(=O)(=O)c2ccccc2)cc1`, the viability in test [1] is 124%; in test [3], 124% (inactive); in test [4], 86.1% (inactive); in test [5], 90.5% (inactive); in test [6] (setting [9]), 92.2%; in test [6] (setting [10]) it was 90.5%. Further, the Her2 level in test [2] was 91% (inactive). Further, in test [6] (H69AR cells + 2 uM doxorubicin), the differential viability (reversal) is -1.69% (inactive). For the same compound, the values for the inhibition in test [7] and in test [8] were 0% (inactive) and 4.1% (inactive), respectively.
Regarding `O=C1C2CCCN2C(c2ccc(Cl)cc2)N1c1nccs1` (stereo not given), the viability in test [1] was 99%; in test [3], 99% (inactive); in test [4], 86.5% (inactive); in test [5], 97.4% (inactive); in test [6] (setting [9]), 90.2%; in test [6] (setting [10]) it was 97.4%. For the same compound, the Her2 level in test [2] was 77% (inactive). Further, the differential viability (reversal) in test [6] (H69AR cells + 2 uM doxorubicin) was 7.26% (inactive). Moreover, the inhibition in test [7] was -2.24% (inactive); in test [8], -1.94% (inactive).
Consider `CCOC(=O)CN(C(=O)CSc1nnc(-c2ccncc2)n1CCCN(C)C)c1ccccc1`, for which the viability in test [1] was 107%; in test [3] it was 107% (inactive); in test [4], 106% (inactive); in test [5], 87.6% (inactive); in test [6] (setting [9]) it was 78.1%; in test [6] (setting [10]) it was 87.6%. Moreover, the Her2 level in test [2] was 98.5% (inactive). The differential viability (reversal) in test [6] (H69AR cells + 2 uM doxorubicin) is 9.5% (inactive). Also, the figures for the inhibition in test [7] and in test [8] were -5.19% (inactive) and 1.9% (inactive), respectively.
As for `COc1ccc(NC(=O)CN2CCCCC2)cc1`, the viability in test [1] is 108%; in test [3] it was 108% (inactive); in test [4], 90.2% (inactive); in test [5], 88.2% (inactive); in test [6] (setting [9]), 82.3%; in test [6] (setting [10]), 88.2%. In addition, the Her2 level in test [2] is 108% (inactive). The differential viability (reversal) in test [6] (H69AR cells + 2 uM doxorubicin) is 5.94% (inactive). Also, the inhibition in test [7] is -5.58% (inactive); in test [8], -10% (inactive).
`O=C(OCC(=O)c1c[nH]c2ccccc12)C1=COCCO1`: the viability in test [1] is 96%; in test [3] it was 96% (inactive); in test [4] it was 100% (inactive); in test [5], 97.5% (inactive); in test [6] (setting [9]) it was 100%; in test [6] (setting [10]), 97.5%. For the same compound, in test [2], the Her2 level was 76.5% (inactive). Also, the differential viability (reversal) in test [6] (H69AR cells + 2 uM doxorubicin) is -2.48% (inactive). The values for the inhibition in test [7] and in test [8] were -6.62% (inactive) and 6.17% (inactive), respectively.
Consider `O=C(CCCCCN1C(=O)CCC1=O)NCc1ccccc1`, for which the viability in test [1] is 103%; in test [3], 103% (inactive); in test [4] it was 100% (inactive); in test [5], 98.2% (inactive); in test [6] (setting [9]), 84.7%; in test [6] (setting [10]) it was 98.2%. In addition, in test [2], the Her2 level was 73% (inactive). Besides, the differential viability (reversal) in test [6] (H69AR cells + 2 uM doxorubicin) is 13.5% (inactive). Moreover, the values for the inhibition in test [7] and in test [8] were -7.97% (inactive) and 4.13% (inactive), respectively.
In the case of `O=C(c1cc2ccccc2oc1=O)N1CCSC1c1ccco1` (stereo not given), the viability in test [1] was 100%; in test [3], 100% (inactive); in test [4], 97.5% (inactive); in test [5], 91.5% (inactive); in test [6] (setting [9]) it was 85.3%; in test [6] (setting [10]), 91.5%. In test [2], the Her2 level was 93.5% (inactive). Moreover, the differential viability (reversal) in test [6] (H69AR cells + 2 uM doxorubicin) is 6.19% (inactive). Further, the figures for the inhibition in test [7] and in test [8] were -8.4% (inactive) and 5.74% (inactive), respectively.
Take `O=C(CSc1nc(O)c(Cc2ccccc2)c(=O)[nH]1)Nc1ccccc1`: the viability was 103% in test [1]; 103% (inactive) in test [3]; 106% (inactive) in test [4]; 86.2% (inactive) in test [5]; 85.9% in test [6] (setting [9]); 86.2% in test [6] (setting [10]). Also, in test [2], the Her2 level was 97% (inactive). The differential viability (reversal) in test [6] (H69AR cells + 2 uM doxorubicin) was 0.23% (inactive). Further, the inhibition in test [7] is -2.08% (inactive); in test [8] it was -2.33% (inactive).
On to `COc1ccc(C(CNC(=O)c2cc(C)oc2C)N2CCOCC2)cc1` (stereo not given), for which the viability in test [1] was 126%; in test [3], 126% (inactive); in test [4] it was 91.6% (inactive); in test [5], 101% (inactive); in test [6] (setting [9]) it was 110%; in test [6] (setting [10]), 101%. Moreover, the Her2 level in test [2] is 96.5% (inactive). The differential viability (reversal) in test [6] (H69AR cells + 2 uM doxorubicin) is -9.67% (inactive). Moreover, the values for the inhibition in test [7] and in test [8] were -3.64% (inactive) and -0.32% (inactive), respectively.
With `CN(C=C1C(=O)CC(C)(C)CC1=O)CCN1CCNCC1`, the viability in test [1] is 120%; in test [3], 120% (inactive); in test [4], 90.3% (inactive); in test [5], 96% (inactive); in test [6] (setting [9]), 85.8%; in test [6] (setting [10]) it was 96%. In addition, the Her2 level in test [2] is 102% (inactive). In addition, in test [6] (H69AR cells + 2 uM doxorubicin), the differential viability (reversal) was 10.2% (inactive). The inhibition in test [7] is -4.21% (inactive); in test [8], 2.13% (inactive).
